From ChEMBL document CHEMBL4689842, “EUbOPEN Chemogenomics Library wave 1” (2021)

Tested on: HEK-293T
Test: Multiplex assay against HEK293T;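 for Population Tubulin-Different-Phenotype (%): share of the cells with healthy nuclei that show this phenotype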
Type: toxicity, cell-based
Conditions: human
Summary of the method: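 Four dyes were applied at seeding to live cells: Hoechst33342, BioTracker Green Microtubule Cytoskeleton Dye, MitoTracker Red and Annexin V Alexa Fluor 680. Imaging after compound addition used a CQ1 microscope at 37°C and 5% CO2. CellPathfinder machine-learning gating then sorted cells into Hoechst high-intensity objects or normal cells, normal cells into healthy, pyknosed or fragmented nuclei, and pyknosed cells into mitotic or apoptotic, with tubulin, mitochondrial-mass and membrane-permeability phenotypes given as per cents of healthy-nucleus cells.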

[1] = 24 h, 1 µM, compound concentration 1 uM, replicate 2
[2] = 24 h, 10 µM, compound concentration 10 uM, replicate 1
[3] = 24 h, 10 µM, compound concentration 10 uM, replicate 2
[4] = 48 h, 1 µM, compound concentration 1 uM, replicate 1
[5] = 48 h, 1 µM, compound concentration 1 uM, replicate 2
[6] = 48 h, 10 µM, compound concentration 10 uM, replicate 1
[7] = 48 h, 10 µM, compound concentration 10 uM, replicate 2

With `N#CCNC(=O)c1ccc(-c2ccnc(Nc3ccc(N4CCOCC4)cc3)n2)cc1` [MOMELOTINIB] the “Population Pyknosed Nuclei (%)” value [1] was 26%, the “Population Tubulin-Different-Phenotype (%)” value [1] was 18% and the “Total Cell Count” value [1] was 260. The “Population Apoptotic (%)” value [2] was 31%, the “Population Fragmented Nuclei (%)” value [2] was 5% and the “Population Healthy Nuclei (%)” value [2] was 58%. The “Population Hoechst High Intensity Objects (%)” value [2] was 6%, the “Population Membrane Permeable-Phenotype (%)” value [2] was 3% and the “Population Mitochondria Different-Phenotype (%)” value [2] was 71%. For the same molecule, the “Population Mitotic Cells (%)” value [2] was 68%, the “Population Normal (%)” value [2] was 93% and the “Population Pyknosed Nuclei (%)” value [2] was 36%. The “Population Tubulin-Different-Phenotype (%)” value [2] was 88%, the “Total Cell Count” value [2] was 423 and the “Population Apoptotic (%)” value [3] was 17%. The “Population Fragmented Nuclei (%)” value [3] was 9%, the “Population Healthy Nuclei (%)” value [3] was 41% and the “Population Hoechst High Intensity Objects (%)” value [3] was 4%. For the same molecule, the “Population Membrane Permeable-Phenotype (%)” value [3] was 15%, the “Population Mitochondria Different-Phenotype (%)” value [3] was 25% and the “Population Mitotic Cells (%)” value [3] was 82%. For the same molecule, the “Population Normal (%)” value [3] was 95%, the “Population Pyknosed Nuclei (%)” value [3] was 49% and the “Population Tubulin-Different-Phenotype (%)” value [3] was 78%. For the same molecule, the “Total Cell Count” value [3] was 239, the “Population Apoptotic (%)” value [4] was 43% and the “Population Fragmented Nuclei (%)” value [4] was 19%. The “Population Healthy Nuclei (%)” value [4] was 67%, the “Population Hoechst High Intensity Objects (%)” value [4] was 4% and the “Population Membrane Permeable-Phenotype (%)” value [4] was 3%. The “Population Mitochondria Different-Phenotype (%)” value [4] was 16%, the “Population Mitotic Cells (%)” value [4] was 56% and the “Population Normal (%)” value [4] was 95%. The “Population Pyknosed Nuclei (%)” value [4] was 13%, the “Population Tubulin-Different-Phenotype (%)” value [4] was 15% and the “Total Cell Count” value [4] was 535. For the same molecule, the “Population Apoptotic (%)” value [5] was 14%, the “Population Fragmented Nuclei (%)” value [5] was 13% and the “Population Healthy Nuclei (%)” value [5] was 76%. The “Population Hoechst High Intensity Objects (%)” value [5] was 3%, the “Population Membrane Permeable-Phenotype (%)” value [5] was 13% and the “Population Mitochondria Different-Phenotype (%)” value [5] was 5%. The “Population Mitotic Cells (%)” value [5] was 85%, the “Population Normal (%)” value [5] was 96% and the “Population Pyknosed Nuclei (%)” value [5] was 9%. The “Population Tubulin-Different-Phenotype (%)” value [5] was 20%, the “Total Cell Count” value [5] was 437 and the “Population Apoptotic (%)” value [6] was 37%. For the same molecule, the “Population Fragmented Nuclei (%)” value [6] was 18%, the “Population Healthy Nuclei (%)” value [6] was 69% and the “Population Hoechst High Intensity Objects (%)” value [6] was 8%. For the same molecule, the “Population Membrane Permeable-Phenotype (%)” value [6] was 2%, the “Population Mitochondria Different-Phenotype (%)” value [6] was 46% and the “Population Mitotic Cells (%)” value [6] was 62%. For the same molecule, the “Population Normal (%)” value [6] was 91%, the “Population Pyknosed Nuclei (%)” value [6] was 11% and the “Population Tubulin-Different-Phenotype (%)” value [6] was 79%. For the same molecule, the “Total Cell Count” value [6] was 471, the “Population Apoptotic (%)” value [7] was 27% and the “Population Fragmented Nuclei (%)” value [7] was 14%. The “Population Healthy Nuclei (%)” value [7] was 59%, the “Population Hoechst High Intensity Objects (%)” value [7] was 4% and the “Population Membrane Permeable-Phenotype (%)” value [7] was 13%. The “Population Mitochondria Different-Phenotype (%)” value [7] was 24%, the “Population Mitotic Cells (%)” value [7] was 72% and the “Population Normal (%)” value [7] was 95%. For the same molecule, the “Population Pyknosed Nuclei (%)” value [7] was 25%, the “Population Tubulin-Different-Phenotype (%)” value [7] was 74% and the “Total Cell Count” value [7] was 253.
